Results published in ChEMBL document CHEMBL1128347, “Non-peptidic inhibitors of human leukocyte elastase. 4. Design, synthesis, and in vitro and in vivo activity of a series of beta-carbolinone-containing trifluoromethyl ketones” (J Med Chem, 1995).
pKi: −log10 of the molar value.

Assays:
Neutrophil elastase = target: T1, Neutrophil elastase (Homo sapiens, UniProt P08246); assay: In vitro inhibitory activity against human leukocyte elastase (HLE) mediated hydrolysis of the synthetic substrate MeO-Suc-Ala-Ala-Pro-Val-pNA
T1 sequence (P08246 whole entry): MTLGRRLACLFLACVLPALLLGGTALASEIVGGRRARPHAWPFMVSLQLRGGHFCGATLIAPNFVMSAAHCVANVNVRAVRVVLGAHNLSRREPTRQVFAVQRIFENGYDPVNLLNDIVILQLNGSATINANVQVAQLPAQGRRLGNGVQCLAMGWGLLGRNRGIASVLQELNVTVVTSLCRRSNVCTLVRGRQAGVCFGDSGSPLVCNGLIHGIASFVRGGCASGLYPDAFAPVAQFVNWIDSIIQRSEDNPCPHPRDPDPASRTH

Chymotrypsinogen A [1] = target: T2, Chymotrypsinogen A (Bos taurus, UniProt P00766); assay: Inhibitory activity against bovine chymotrypsin
[2] = Ratio of the Ki value towards bovine chymotrypsin to that of HLE.
In short: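 Selectivity ratio computed as Ki against bovine pancreatic chymotrypsin divided by Ki against human leukocyte elastase. The elastase Ki came from inhibition of enzyme-catalysed hydrolysis of the chromogenic substrate MeOSuc-Ala-Ala-Pro-Val-pNA.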

[3] = target: T3, Angiotensin-converting enzyme (Oryctolagus cuniculus, UniProt P12822); assay: Inhibitory activity against rabbit Angiotensin I converting enzyme
T3 sequence (P12822 whole entry): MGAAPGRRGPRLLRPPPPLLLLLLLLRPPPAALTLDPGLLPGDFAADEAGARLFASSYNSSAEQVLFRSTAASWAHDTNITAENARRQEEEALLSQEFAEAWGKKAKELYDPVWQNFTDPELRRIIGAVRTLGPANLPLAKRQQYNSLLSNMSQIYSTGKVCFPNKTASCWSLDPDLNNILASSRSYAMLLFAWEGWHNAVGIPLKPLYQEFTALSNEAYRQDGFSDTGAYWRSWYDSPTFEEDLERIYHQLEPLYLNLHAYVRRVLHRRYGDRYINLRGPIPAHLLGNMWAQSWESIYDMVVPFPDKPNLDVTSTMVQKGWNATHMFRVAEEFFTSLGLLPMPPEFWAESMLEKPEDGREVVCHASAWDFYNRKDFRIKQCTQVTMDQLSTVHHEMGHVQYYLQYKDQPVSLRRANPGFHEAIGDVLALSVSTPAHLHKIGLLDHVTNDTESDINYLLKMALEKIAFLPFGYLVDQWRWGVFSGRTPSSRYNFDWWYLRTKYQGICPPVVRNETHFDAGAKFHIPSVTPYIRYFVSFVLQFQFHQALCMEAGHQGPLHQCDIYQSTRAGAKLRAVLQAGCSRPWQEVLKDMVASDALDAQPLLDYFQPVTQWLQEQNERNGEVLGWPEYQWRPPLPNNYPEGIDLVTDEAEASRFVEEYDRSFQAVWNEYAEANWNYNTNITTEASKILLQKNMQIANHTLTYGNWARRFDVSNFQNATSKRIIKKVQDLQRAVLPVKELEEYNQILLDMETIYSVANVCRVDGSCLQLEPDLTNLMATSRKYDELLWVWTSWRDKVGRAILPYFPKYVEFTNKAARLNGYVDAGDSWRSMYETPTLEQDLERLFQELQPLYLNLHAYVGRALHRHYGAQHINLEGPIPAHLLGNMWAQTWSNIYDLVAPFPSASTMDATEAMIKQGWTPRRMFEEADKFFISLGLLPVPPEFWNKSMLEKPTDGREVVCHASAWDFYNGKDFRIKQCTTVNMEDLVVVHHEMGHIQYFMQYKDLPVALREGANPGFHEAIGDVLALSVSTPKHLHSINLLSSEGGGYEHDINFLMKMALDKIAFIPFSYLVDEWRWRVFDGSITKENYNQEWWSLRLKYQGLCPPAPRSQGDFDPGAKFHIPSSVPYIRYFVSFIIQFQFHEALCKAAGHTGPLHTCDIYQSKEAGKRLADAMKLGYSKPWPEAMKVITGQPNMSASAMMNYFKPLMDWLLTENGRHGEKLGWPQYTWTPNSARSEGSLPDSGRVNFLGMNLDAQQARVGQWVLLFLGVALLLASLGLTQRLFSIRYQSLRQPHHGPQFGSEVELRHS

Prothrombin = Prothrombin (Homo sapiens, UniProt P00734); assay: Inhibitory activity against human thrombin mediated hydrolysis of the synthetic substrate […]; No inhibition at the highest concentration tested (400 uM)
Cathepsin G = target: T4, Cathepsin G (Homo sapiens, UniProt P08311); assay: Inhibitory activity against human cathepsin G.
T4 sequence (P08311 whole entry): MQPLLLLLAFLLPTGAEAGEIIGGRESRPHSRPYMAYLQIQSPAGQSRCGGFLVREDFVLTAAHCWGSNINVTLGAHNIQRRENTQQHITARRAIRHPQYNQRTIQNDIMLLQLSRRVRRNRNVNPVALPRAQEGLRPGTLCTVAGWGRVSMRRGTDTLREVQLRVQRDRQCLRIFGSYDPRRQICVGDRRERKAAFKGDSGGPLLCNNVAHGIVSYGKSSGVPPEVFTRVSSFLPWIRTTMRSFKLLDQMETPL

Acetylcholinesterase = Acetylcholinesterase (Electrophorus electricus, UniProt O42275); assay: Inhibitory activity against electric eel Acetylcholinesterase; No inhibition at the highest concentration tested (400 uM)
Chain of Acetylcholinesterase (O42275 whole entry): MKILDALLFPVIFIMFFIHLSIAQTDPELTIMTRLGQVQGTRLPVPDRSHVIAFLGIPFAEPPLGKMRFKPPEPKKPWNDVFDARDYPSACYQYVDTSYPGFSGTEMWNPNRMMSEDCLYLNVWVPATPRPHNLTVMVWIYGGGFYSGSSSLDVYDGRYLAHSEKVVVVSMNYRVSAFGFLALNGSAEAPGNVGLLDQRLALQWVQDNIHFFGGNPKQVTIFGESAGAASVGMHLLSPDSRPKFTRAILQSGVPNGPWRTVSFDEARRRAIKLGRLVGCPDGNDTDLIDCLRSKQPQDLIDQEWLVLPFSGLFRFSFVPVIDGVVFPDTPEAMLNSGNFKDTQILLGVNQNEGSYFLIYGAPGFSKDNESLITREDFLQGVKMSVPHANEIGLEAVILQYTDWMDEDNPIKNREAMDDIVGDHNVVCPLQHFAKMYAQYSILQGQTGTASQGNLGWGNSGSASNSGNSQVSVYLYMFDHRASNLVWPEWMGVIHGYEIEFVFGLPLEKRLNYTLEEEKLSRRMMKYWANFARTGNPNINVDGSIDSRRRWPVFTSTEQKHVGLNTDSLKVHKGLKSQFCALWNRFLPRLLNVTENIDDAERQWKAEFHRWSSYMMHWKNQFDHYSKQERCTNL

Serine protease 1 = target: T5, Serine protease 1 (Bos taurus, UniProt P00760); assay: Inhibitory activity against bovine trypsin; No inhibition at the highest concentration tested (400 uM)
T5 sequence (P00760 whole entry): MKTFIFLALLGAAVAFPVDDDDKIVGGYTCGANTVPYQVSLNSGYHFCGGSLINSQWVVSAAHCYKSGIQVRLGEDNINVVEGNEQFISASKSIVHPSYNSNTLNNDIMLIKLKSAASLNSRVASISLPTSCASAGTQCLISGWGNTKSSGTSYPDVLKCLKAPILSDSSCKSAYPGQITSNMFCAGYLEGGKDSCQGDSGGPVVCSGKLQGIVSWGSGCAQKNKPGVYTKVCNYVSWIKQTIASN

Papain = target: T6, Papain (Carica papaya, UniProt P00784); assay: Inhibitory activity against papain; No inhibition at the highest concentration tested (400 uM)
T6 sequence (P00784 whole entry): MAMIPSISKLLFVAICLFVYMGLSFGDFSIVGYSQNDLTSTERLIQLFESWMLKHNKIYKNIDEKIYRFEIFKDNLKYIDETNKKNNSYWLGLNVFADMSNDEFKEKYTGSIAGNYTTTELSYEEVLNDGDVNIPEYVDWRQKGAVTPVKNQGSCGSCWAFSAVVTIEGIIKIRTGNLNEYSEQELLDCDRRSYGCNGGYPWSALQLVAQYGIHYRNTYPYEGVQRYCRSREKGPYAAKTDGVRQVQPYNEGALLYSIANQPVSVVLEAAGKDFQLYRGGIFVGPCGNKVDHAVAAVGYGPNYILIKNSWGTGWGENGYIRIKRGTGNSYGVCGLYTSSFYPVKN

Chymotrypsinogen A [4] = target: T2, Chymotrypsinogen A; assay: Inhibitory activity against bovine chymotrypsin; No inhibition at the highest concentration tested (>150 uM)

pKi (Neutrophil elastase)	SMILES	further results
8.17	CC(C)C(NC(=O)Cn1c(-c2ccccc2)cc2c3cccc(O)c3nc-2c1O)C(=O)C(F)(F)F (configuration not stated)	–
6.68	CC(C)C(NC(=O)Cn1ccc2c3cc(Cl)ccc3nc-2c1O)C(=O)C(F)(F)F (configuration not stated)	–
–	CC(C)C(NC(=O)Cn1c(-c2ccccc2)cc2c3cccc(C(=O)O)c3nc-2c1O)C(=O)C(F)(F)F (configuration not stated)	pKi (Chymotrypsinogen A [1]): 4.37
7.57	CC(C)C(NC(=O)CN1CCc2c([nH]c3c(C(=O)O)cccc23)C1=O)C(=O)C(F)(F)F (configuration not stated)	–
7.55	CC(C)c1cc2c3cccc(C#N)c3nc-2c(O)n1CC(=O)NC(C(=O)C(F)(F)F)C(C)C (configuration not stated)	–
7.27	CC(C)c1cc2c3ccccc3nc-2c(O)n1CC(=O)NC(C(=O)C(F)(F)F)C(C)C (configuration not stated)	pKi (Chymotrypsinogen A [1]): 5.96; Ratio [2]: 20
6.00	CC(C)C(NC(=O)CN1CCc2c([nH]c3ccc(Cl)cc23)C1=O)C(=O)C(F)(F)F (configuration not stated)	–
7.82	CC(C)C(NC(=O)Cn1c(-c2ccccc2)cc2c3cccc(OS(C)(=O)=O)c3nc-2c1O)C(=O)C(F)(F)F (configuration not stated)	–
7.72	CC(C)c1cc2c3cccc(C(=O)O)c3nc-2c(O)n1CC(=O)NC(C(=O)C(F)(F)F)C(C)C (configuration not stated)	–
7.28	COP(=O)(OC)c1cccc2c3cc(-c4ccccc4)n(CC(=O)NC(C(=O)C(F)(F)F)C(C)C)c(O)c-3nc12 (configuration not stated)	pKi (Chymotrypsinogen A [1]): 4.59; Ratio [2]: 500
8.02	COP(=O)(OC)c1ccc2nc3c(O)n(CC(=O)NC(C(=O)C(F)(F)F)C(C)C)c(-c4ccccc4)cc-3c2c1 (configuration not stated)	–
5.96	COc1ccc2[nH]c3c(c2c1)CCN(CC(=O)NC(C(=O)C(F)(F)F)C(C)C)C3=O (configuration not stated)	–
5.60	CCOC(=O)c1cccc2c3ccn(CC(=O)NC(C(=O)C(F)(F)F)C(C)C)c(O)c-3nc12 (configuration not stated)	–
6.46	COc1ccc2nc3c(O)n(CC(=O)NC(C(=O)C(F)(F)F)C(C)C)ccc-3c2c1 (configuration not stated)	–
6.29	CC(C)C(NC(=O)Cn1ccc2c3ccc(C(=O)O)cc3nc-2c1O)C(=O)C(F)(F)F (configuration not stated)	–
8.18	CC(C)C(NC(=O)Cn1c(-c2ccccc2)cc2c3cccc(C#N)c3nc-2c1O)C(=O)C(F)(F)F (configuration not stated)	pKi (Chymotrypsinogen A [1]): 6.74; Ratio [2]: 27
8.21	CC(C)C(NC(=O)Cn1c(-c2ccccc2)cc2c3ccccc3nc-2c1O)C(=O)C(F)(F)F (configuration not stated)	pKi (Chymotrypsinogen A [1]): 6.37; Ratio [2]: 70
6.54	CC(C)C(NC(=O)Cn1ccc2c3ccccc3nc-2c1O)C(=O)C(F)(F)F (configuration not stated)	Ki (Chymotrypsinogen A [4]): No inhibition
6.47	CCOC(=O)c1ccc2c3ccn(CC(=O)NC(C(=O)C(F)(F)F)C(C)C)c(O)c-3nc2c1 (configuration not stated)	–
7.77	COc1cccc2c3cc(-c4ccccc4)n(CC(=O)NC(C(=O)C(F)(F)F)C(C)C)c(O)c-3nc12 (configuration not stated)	–
6.89	COC(=O)c1cccc2c3cc(-c4ccccc4)n(CC(=O)NC(C(=O)C(F)(F)F)C(C)C)c(O)c-3nc12 (configuration not stated)	–
8.31	CC(C)C(NC(=O)Cn1c(-c2ccccc2)cc2c3cccc(C=O)c3nc-2c1O)C(=O)C(F)(F)F (configuration not stated)	–
7.62	COC(=O)Oc1cccc2c3cc(-c4ccccc4)n(CC(=O)NC(C(=O)C(F)(F)F)C(C)C)c(O)c-3nc12 (configuration not stated)	–
5.96	CC(C)C(NC(=O)CN1CCc2c([nH]c3ccccc23)C1=O)C(=O)C(F)(F)F (configuration not stated)	–
6.14	CC(C)C(NC(=O)Cn1ccc2c3cccc(C(N)=O)c3nc-2c1O)C(=O)C(F)(F)F (configuration not stated)	–

SMILES	pKi (Neutrophil elastase)	further results
CC(C)C(NC(=O)Cn1ccc2c3cccc(C(=O)O)c3nc-2c1O)C(=O)C(F)(F)F (configuration not stated)	7.66	pKi [3]: 4.03; Ki (Prothrombin): No inhibition; pKi (Cathepsin G): 3.89; Ki (Acetylcholinesterase): No inhibition; Ki (Serine protease 1): No inhibition; Ki (Papain): No inhibition; Ki (Chymotrypsinogen A [4]): No inhibition
